High-throughput results from PubChem BioAssay.
CHRM5 antagonist – human M5 muscarinic receptor antagonists, primary screen, CHO cells, Fluo-8 calcium fluorescence | Muscarinic acetylcholine receptor M5 (Homo sapiens), P08912 | CHO-hM5 cells, ACh EC80 | inhibition, % at 3 µM | actives 0.59% (n = 360,000) | AID 624040, 2012;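 active = inhibition above a per-plate cutoff, the mean of that plate's test compounds plus 3 SD, cut at about 27% in these data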;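 note: 0% = acetylcholine EC80 with DMSO and 100% = DMSO without agonist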
Target sequence (P08912 whole entry, looked up): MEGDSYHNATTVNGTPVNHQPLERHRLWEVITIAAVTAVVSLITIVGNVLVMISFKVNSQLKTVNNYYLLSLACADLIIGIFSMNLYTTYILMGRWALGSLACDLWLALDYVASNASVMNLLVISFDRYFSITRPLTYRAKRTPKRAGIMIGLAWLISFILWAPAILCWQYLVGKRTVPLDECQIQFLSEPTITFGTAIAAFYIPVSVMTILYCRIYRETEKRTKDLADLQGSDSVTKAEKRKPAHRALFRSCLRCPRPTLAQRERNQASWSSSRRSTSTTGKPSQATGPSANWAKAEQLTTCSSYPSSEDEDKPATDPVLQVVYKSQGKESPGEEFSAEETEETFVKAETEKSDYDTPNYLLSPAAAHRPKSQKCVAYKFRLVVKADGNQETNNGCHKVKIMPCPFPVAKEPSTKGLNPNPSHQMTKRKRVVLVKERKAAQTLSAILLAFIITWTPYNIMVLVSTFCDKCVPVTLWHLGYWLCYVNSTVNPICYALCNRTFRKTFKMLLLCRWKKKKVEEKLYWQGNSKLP
CHRM5 PAM – human M5 muscarinic receptor positive allosteric modulators, primary screen, CHO-K1 cells, Fluo-8 calcium fluorescence | Muscarinic acetylcholine receptor M5 (Homo sapiens), P08912 | CHO-K1 hM5, ACh EC20 PAM; 0% = ACh EC20, 100% = ACh EC100 | activation, % at 3 µM | actives 0.3% (n = 360,000) | AID 624038, 2012;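 active = activation above the run cutoff, the mean activation of all test compounds plus 3 SD, cut at about 18% in these data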
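Replicates: One well per compound, no replicates | System: Human M5 receptor in CHO-K1 cells | Benchmarks: Low control EC20 acetylcholine (0%), high control EC100 acetylcholine (100%) | Probe or stimulus: Acetylcholine, EC20 level | Times: Fluo-8 loading 80 min at 37 °C plus 30 min room temperature | Signal: Intracellular calcium via Fluo-8 fluorescence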
M5 ag – human M5 muscarinic receptor agonists, primary screen, CHO-K1 cells, Fluo-8 calcium fluorescence; Muscarinic acetylcholine receptor M5 (Homo sapiens), P08912; CHO-K1 hM5 cells; 0% DMSO wells, 100% maximal acetylcholine response; activation, % at 3 µM; actives 0.19% (n = 360,000); AID 624037, 2012;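 active = activation above the run's mean over test compounds plus 3 SD, cut at about 23% in these data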;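 note: signal is peak over basal fluorescence ratio across the kinetic read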
M4 PAM – human M4 muscarinic receptor positive allosteric modulators, primary screen, CHO-K1 cells, Fluo-8 calcium fluorescence | Muscarinic acetylcholine receptor M4 (Homo sapiens), P08173 | CHO-K1 hM4/Gqi5, ACh EC20; 0% = ACh EC20, 100% = maximal ACh | activation, % at 3 µM | actives 0.4% (n = 360,000) | AID 624126, 2012;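 active = activation above its plate's cutoff, the mean activation of sample wells plus 3 SD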
CHRM4 agonist – human M4 muscarinic receptor agonists, primary screen, CHO-K1 cells, Fluo-8 calcium fluorescence | Muscarinic acetylcholine receptor M4 (Homo sapiens), P08173 | AID 624127, 2012 | activation, % at 3 µM | actives 0.14% (n = 360,000) | CHO-K1 hM4/Gqi5; vehicle 0%, full acetylcholine response 100%;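 active = activation above the run mean over all test wells plus 3 SD, cut at about 32% in these data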;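 note: peak over basal fluorescence ratio per well then scaled between controls; 0% = DMSO wells and 100% = acetylcholine at EC100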
CHRM4 antagonist – human M4 muscarinic receptor antagonists, primary screen, CHO cells, Fluo-8 calcium fluorescence; inhibition, % at 3 µM; Muscarinic acetylcholine receptor M4 (Homo sapiens), P08173; CHO-hM4 cells, ACh EC80; actives 0.73% (n = 360,000);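 active = inhibition above its plate's cutoff, the mean inhibition of sample wells plus 3 SD, cut at about 27% in these data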;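 note: 0% = acetylcholine EC80 with DMSO and 100% = DMSO without agonist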
Active calls of the source: *; . = no result shown; ! = not confirmed by another sample. Hits are enriched below; roughly 1.8% of the tested compounds scored in any of these assays.

SMILES | CHRM5 antagonist | CHRM5 PAM | M5 ag | M4 PAM | CHRM4 agonist | CHRM4 antagonist
NC(Cc1ccc(F)cc1)c1csc(Nc2ncccn2)n1 (stereo unspecified) | 0 | -2 | 3 | -5 | 4 | -8
CCOC(=O)[C@]12Cc3ccc(C)cc3[C@H]1N(C1CCCCC1)C(=O)c1cc(OC)ccc12 | 4 | 16 | 18 | 5 | -2 | 21
O=c1[nH]c2ccccc2n1C1CCN(Cc2ccc(-c3nc4ccccc4nc3-c3ccccc3)cc2)CC1 | 26 | -22 | 32* | 3 | 14 | 6
N=C1c2ccccc2CN1NC(=O)c1ccco1 | -1 | 5 | 2 | 1 | 0 | -8
OC(Cn1c2ccccc2c2ccccc21)C[n+]1cccc2ccccc21 (stereo unspecified) | 58* | -22 | -13 | -27 | 0 | 40*
CC(=O)c1cn(CC(=O)NCCc2c[nH]c3ccccc23)c2ccccc12 | 11 | -18 | 6 | -9 | 17 | 12
Cn1c(O)c(C=NCCN2CCOCC2)c(=O)[nH]c1=S | 17 | -13 | 3 | -6 | 21 | -2
CN1C(=O)C[N+]([O-])=C(c2ccccc2)c2cc(Cl)ccc21 | 4 | 11 | -2 | 16 | 0 | -8
COc1cccc(-n2c(C)nc3ccccc3c2=O)c1 | -3 | -5 | 0 | 27* | 0 | -7
O=C1/C(=C\c2cccnc2)N2CCC1CC2 | 11 | 0 | -4 | -6 | 1 | -2
c1ccc(CNC2CN3CCC2CC3)cc1 (stereo unspecified) | 16 | -33 | -9 | -8 | 1 | 9
OC(Cc1ccccc1)(c1ccccc1)C1CN2CCC1CC2 (stereo unspecified) | 90* | -20 | -8 | -24 | 1 | 85*
CCNC(=O)NC(=O)C(C)OC(=O)c1c(C)nn(Cc2ccccc2)c1Cl (stereo unspecified) | -3 | 1 | -3 | 7 | -1 | -4
O=c1[nH]c(=S)n(-c2ccccc2)c(O)c1/C=N/N1CCCCC1c1cccnc1 (stereo unspecified) | 3 | -2 | 5 | 11 | 2 | -1
COCCNC(=O)N1[C@H]2CC[C@@H]1C(C(=O)OC)=C(c1ccc(OC)c(OC)c1)C2 | 4 | -2 | -1 | 7 | 1 | -5
CC1(C)CCCN1CCC(C(N)=O)(c1ccccc1)c1ccccc1 | 99* | -36 | -11 | -10 | 0 | 98*
CN(C)CCSC1c2ccccc2CSc2ccccc21 (stereo unspecified) | 99* | -32 | -21 | -17 | 5 | 98*
C[C@@]12N[C@@H](Cc3ccccc31)c1ccccc12 | 1 | -1 | 1 | 8 | 2 | -16
Oc1ccc(-[n+]2c(-c3ccccc3)cc(-c3ccccc3)cc2-c2ccccc2)cc1 | 13 | -31 | -10 | -12 | 3 | 54*
CNC(=O)Oc1cccc2c1OC(C)(C)O2 | 0 | 8 | 5 | 0 | 0 | 5
C[CH2][Hg][S]c1ccccc1C(=O)O | 5 | 17 | 17 | 33* | 9 | 36*
O=C(OC1CCN(CCCl)CC1)C(c1ccccc1)c1ccccc1 | 64* | -19 | -1 | -18 | 2 | 57*
C[N+]1(C)[C@@H]2CC[C@H]1CC(OC(=O)C(c1ccccc1)c1ccccc1)C2 (stereo partly specified) | 99* | -17 | -3 | -18 | 16 | 99*
OC(CC#CCN1CCCCCC1)(c1ccccc1)C1CCCC1 (stereo unspecified) | 84* | -32 | -21 | -17 | 7 | 91*
CCOC(=O)c1ccc(NC(=O)N2CC3CC(C2)c2cccc(=O)n2C3)cc1 (stereo unspecified) | 5 | 2 | -2 | -3 | 1 | 3
SMILES | CHRM5 antagonist | CHRM5 PAM | M5 ag | M4 PAM | CHRM4 agonist | CHRM4 antagonist
CCCC(=O)OCC[N+](C)(C)C | -8 | -15 | 42* | -5 | 1 | -4
Cc1c(N=Cc2c(O)n(CCc3ccccc3)c(=O)[nH]c2=O)c(=O)n(-c2ccccc2)n1C | 4 | -5 | -6 | -7 | 2 | -3
C=C1C(C)C2C(Cc3ccccc3)NC(=O)C23C(OC(C)=O)C=CC(C)(O)CC(C)CC=CC3C1O (stereo unspecified) | -12 | 21* | 4 | 7 | 2 | -19
C[N+]1(C)[C@@H]2CC(OC(=O)[C@H](CO)c3ccccc3)C[C@H]1[C@@H]1O[C@@H]12 (stereo partly specified) | 98* | -18 | -1 | . | . | .
CN1C(=O)N(C)C(=O)C(NS(=O)(=O)c2ccc(N)cc2)(c2ccccc2)C1=O | -6 | -4 | -7 | 3 | 2 | -24
COC1C(C)OC(OC2CC(C)(O)Cc3cc4c(c(O)c32)C(=O)c2c(O)cc3c(c2C4=O)OC2OC3(C)C(O)C(N(C)C)C2O)C(OC)C1(C)OC (stereo unspecified) | 15 | -19 | 30* | 7 | 14 | -8
CCC(c1nnnn1Cc1ccccc1)N1CCC(n2c(=O)[nH]c3ccccc32)CC1 (stereo unspecified) | 14 | -15 | 9 | -12 | 23 | 27*
CCN(CC)C(=O)c1ccc(NC(=O)c2cn(-c3ccccc3)nc2-c2ccc(OC)cc2)cc1 | 28* | -10 | -3 | -5 | 8 | 0
CS(=O)(=O)c1ccc(C2=C(CNC(=O)c3cccs3)[C@H]3CC[C@@H](C2)N3CCOc2ccccc2)cc1 | 9 | -14 | -4 | -8 | 1 | 14
Brc1ccc2c(c1)C(OC1CN3CCC1CC3)c1ccccc1CS2 (stereo unspecified) | 100* | -19 | -1 | -41 | 10 | 100*
O=C(O)C(O)(c1ccccc1)C1CCCCC1 (stereo unspecified) | 3 | 4 | -2 | 12 | 2 | -8
C(#CCN1CCCCC1)COCc1ccccc1 | 6 | 9 | -14 | -1 | 1 | -2
Cc1ncc([N+](=O)[O-])n1CCOC(N)=O | 17 | -4 | -1 | 0 | 0 | 10
O=C(c1ccc(Cl)cc1)C1CCCN(C2CCSCC2)C1 (stereo unspecified) | 27* | -17 | -10 | -19 | 2 | 37*
CS(=O)(=O)c1ccc(C2=C(CNC(=O)c3nccs3)[C@H]3CC[C@@H](C2)N3CCOc2ccccc2)cc1 | 13 | -13 | -3 | -14 | 2 | 49*
